Assay results taken from ChEMBL document CHEMBL1128525, “The role of water molecules in the structure-based design of (5-hydroxynorvaline)-2-cyclosporin: synthesis, biological activity, and crystallographic analysis with cyclophilin A” (J Med Chem, 1995).

What was measured:
[1] = target: T1, Peptidyl-prolyl cis-trans isomerase A (Homo sapiens, UniProt P62937); assay: In vitro binding affinity against cyclophilin A by ELISA
[2] = target: T1, Peptidyl-prolyl cis-trans isomerase A; assay: In vitro binding affinity against cyclophilin A by rotamase assay
[3] = species on record: Mus musculus; assay: The compound was evaluated in vitro for the immunosuppressive activity in mouse mixed lymphocyte reaction (MLR_M); assay type: functional
Procedure, shortened: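 Cellular immunosuppression read in the mouse mixed lymphocyte reaction or the interleukin-2 reporter gene assay. The IC50 in nM is the mean of three independent experiments.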

T1 sequence (P62937 whole entry): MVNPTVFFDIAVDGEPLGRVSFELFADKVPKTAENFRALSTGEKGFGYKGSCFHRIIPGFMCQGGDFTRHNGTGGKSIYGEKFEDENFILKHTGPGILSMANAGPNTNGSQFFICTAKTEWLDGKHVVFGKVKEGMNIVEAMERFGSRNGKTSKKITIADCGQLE

Row | IC50 [1] [nM] | IC50 [2] [nM] | IC50 [3] [nM] | SMILES
1 | 93 | 48 | 56 | C/C=C/C[C@@H](C)[C@@H](O)[C@@H]1C(=O)N[C@H](CCC)C(=O)N(C)[C@@H](CO)C(=O)N(C)[C@H](CC(C)C)C(=O)N[C@H](C(C)C)C(=O)N(C)[C@H](CC(C)C)C(=O)N[C@H](C)C(=O)N[C@@H](C)C(=O)N(C)[C@H](CC(C)C)C(=O)N(C)[C@H](CC(C)C)C(=O)N(C)[C@H](C(C)C)C(=O)N1C
2 | 450 | 256 | 140 | C/C=C/C[C@@H](C)[C@@H](O)[C@@H]1C(=O)N[C@H](CCCO)C(=O)N(C)CC(=O)N(C)[C@H](CC(C)C)C(=O)N[C@H](C(C)C)C(=O)N(C)[C@H](CC(C)C)C(=O)N[C@H](C)C(=O)N[C@@H](C)C(=O)N(C)[C@H](CC(C)C)C(=O)N(C)[C@H](CC(C)C)C(=O)N(C)[C@H](C(C)C)C(=O)N1C

Row | SMILES | IC50 [1] [nM] | IC50 [2] [nM] | IC50 [3] [nM]
3 | C/C=C/C[C@@H](C)[C@@H](O)[C@H]1C(=O)N[C@@H](CCC)C(=O)N(C)CC(=O)N(C)[C@@H](CC(C)C)C(=O)N[C@@H](C(C)C)C(=O)N(C)[C@@H](CC(C)C)C(=O)N[C@@H](C)C(=O)N[C@H](C)C(=O)N(C)[C@@H](CC(C)C)C(=O)N(C)[C@@H](CC(C)C)C(=O)N(C)[C@@H](C(C)C)C(=O)N1C [GECLOSPORIN] | 310 | 130 | 46
